Measured values reported in ChEMBL document CHEMBL4732208, “Discovery of novel N-alkylcytidines as promising antimicrobial agents” (Eur J Med Chem, 2021).
Converted amounts (≈) assume the structure as drawn. The source made the active and inactive calls. The rule behind the calls is not given here.

How the values were obtained:
[1] = system: Simplicillium lamellicola; experiment: Antifungal activity against Simplicillium lamellicola SRX772919 STG-96 assessed as reduction in fungal growth at 3 mM measured upto 48 days by drop dilution assay relative to control; format: functional; details: time day <=48
Procedure, shortened: (§1)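 Incubated up to 48 days at 26 °C. Colony diameters read every 3 days (days 6–48). Growth inhibition = (Dc−Dt)/Dc × 100 versus control. Inoculum 5 × 10⁵ CFU. Triplicate, repeated at least twice.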

[2] = system: Mycolicibacterium smegmatis; experiment: Antibacterial activity against Mycobacterium smegmatis VKPM Ac-1339; format: functional
Procedure, shortened: (§2)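 Strains grown in modified Gause's nutrient medium N 2, inoculum 10⁶ cells/ml. Test compound dissolved in 50% aqueous methanol, added at ten volume percent of the medium. Growth controls: medium without additions, medium with solvent mixture, and clinical antibiotics (amikacin, ciprofloxacin, isoniazid, rifampicin, oxacillin, vancomycin).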

[3] = Antifungal activity against Ulocladium chartarum SRX7729176 STG-36 assessed as reduction in fungal growth at 3 mM measured upto 48 days by drop dilution assay relative to control; format: functional; details: Alternaria chartarum, time day <=48; procedure, shortened: as §1
Aspergillus versicolor [4] = experiment: Antifungal activity against Aspergillus versicolor SRX7729174 STG-25G assessed as reduction in fungal growth at 0.1 to 3.5 mM measured for 24 days by drop dilution assay relative to control; format: functional; details: dose 0.1-3.5 mM, time 24.0 day
Procedure, shortened: (§3)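 Drop-dilution method. Suspension plated on CDA with or without compound (screening range 0.1–3.5 mM); 5-fluorocytosine positive control. Incubated at 26 °C. Inhibition % = (Dc−Dt)/Dc × 100 from colony diameters; triplicate, repeated at least twice.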

Aspergillus versicolor [5] = experiment: Antifungal activity against Aspergillus versicolor SRX7729182 STG-25G assessed as reduction in fungal growth at 0.1 to 3.5 mM measured for 24 days by drop dilution assay relative to control; format: functional; details: dose 0.1-3.5 mM, time 24.0 day; procedure, shortened: as §3
Aspergillus versicolor [6] = experiment: Antifungal activity against Aspergillus versicolor SRX7729174 STG-25G assessed as reduction in fungal growth at 3 mM measured upto 48 days by drop dilution assay relative to control; format: functional; details: time day <=48; procedure, shortened: as §1
Staphylococcus aureus [7] = experiment: Antibacterial activity against Staphylococcus aureus FDA 209 P; format: functional; procedure, shortened: as §2
[8] = Subchronic toxicity in ip dosed mouse administered for 5 days and observed for 4 weeks; format: organism-based; details: in vivo
[9] = Antifungal activity against Cladosporium-parahalotolerans SRX7729188 STG-93B assessed as reduction in fungal growth at 3 mM measured upto 48 days by drop dilution assay relative to control; format: functional; details: time day <=48; procedure, shortened: as §1
[10] = system: Leuconostoc mesenteroides; experiment: Antibacterial activity against Leuconostoc mesenteroides VKPM B-4177; format: functional; procedure, shortened: as §2
[11] = Cytotoxicity against human A549 cells by MTT assay; format: cell-based
Procedure, shortened: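 Adherent A549 cells passaged in DMEM with 10% fetal calf serum and 2 mM glutamine, at 37 °C, 5% CO2, 90% humidity. MTT test. CC50 is the concentration that inhibits culture growth by 50%.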

[12] = Antifungal activity against Cladosporium-halotolerans SRX7729178 STG-52B assessed as reduction in fungal growth at 3 mM measured upto 48 days by drop dilution assay relative to control; format: functional; details: time day <=48; procedure, shortened: as §1
[13] = Subchronic toxicity in ip dosed mouse assessed as delayed effect administered for 5 days and observed for 4 weeks; format: organism-based; details: in vivo
[14] = system: Simplicillium lamellicola; experiment: Antifungal activity against Simplicilium-lamellicola SRX772919 STG-96 assessed as reduction in fungal growth at 0.1 to 3.5 mM measured for 24 days by drop dilution assay relative to control; format: functional; details: dose 0.1-3.5 mM, time 24.0 day; procedure, shortened: as §3
[15] = system: Cladosporium parahalotolerans; experiment: Antifungal activity against Cladosporium-parahalotolerans SRX7729188 STG-93B assessed as reduction in fungal growth at 0.1 to 3.5 mM measured for 24 days by drop dilution assay relative to control; format: functional; details: dose 0.1-3.5 mM, time 24.0 day; procedure, shortened: as §3
[16] = Antifungal activity against Aspergillus-amoenus SRX7729194 STG-106 assessed as reduction in fungal growth at 3 mM measured upto 48 days by drop dilution assay relative to control; format: functional; details: time day <=48; procedure, shortened: as §1
Aspergillus creber = experiment: Antifungal activity against Aspergillus-creber SRX7729180 STG-57 assessed as reduction in fungal growth at 0.1 to 3.5 mM measured for 24 days by drop dilution assay relative to control; format: functional; details: dose 0.1-3.5 mM, time 24.0 day; procedure, shortened: as §3
Micrococcus luteus = experiment: Antibacterial activity against Micrococcus luteus NCTC 8340; format: functional; procedure, shortened: as §2
[17] = Antifungal activity against Microascus-paisii SRX7729192 STG-103 assessed as reduction in fungal growth at 3 mM measured upto 48 days by drop dilution assay relative to control; format: functional; details: time day <=48; procedure, shortened: as §1
Aspergillus [18] = experiment: Antifungal activity against Aspergillus SRX7729186 STG-93W assessed as reduction in fungal growth at 3 mM measured upto 48 days by drop dilution assay relative to control; format: functional; details: time day <=48; procedure, shortened: as §1
[19] = Acute toxicity in ip dosed mouse administered for 5 days and observed for 4 weeks; format: organism-based; details: in vivo
Microascus paisii = experiment: Antifungal activity against Microascus-paisii SRX7729192 STG-103 assessed as reduction in fungal growth at 0.1 to 3.5 mM measured for 24 days by drop dilution assay relative to control; format: functional; details: dose 0.1-3.5 mM, time 24.0 day; procedure, shortened: as §3
Bacillus subtilis = experiment: Antibacterial activity against Bacillus subtilis ATCC 6633; format: functional; procedure, shortened: as §2
[20] = system: Cladosporium halotolerans; experiment: Antifungal activity against Cladosporium-halotolerans SRX7729178 STG-52B assessed as reduction in fungal growth at 0.1 to 3.5 mM measured for 24 days by drop dilution assay relative to control; format: functional; details: dose 0.1-3.5 mM, time 24.0 day; procedure, shortened: as §3
Staphylococcus aureus [21] = experiment: Antibacterial activity against Staphylococcus aureus INA 00761; format: functional; procedure, shortened: as §2
Aspergillus versicolor [22] = experiment: Antifungal activity against Aspergillus versicolor SRX7729182 STG-25G assessed as reduction in fungal growth at 3 mM measured upto 48 days by drop dilution assay relative to control; format: functional; details: time day <=48; procedure, shortened: as §1
Aspergillus [23] = experiment: Antifungal activity against Aspergillus SRX7729186 STG-93W assessed as reduction in fungal growth at 0.1 to 3.5 mM measured for 24 days by drop dilution assay relative to control; format: functional; details: dose 0.1-3.5 mM, time 24.0 day; procedure, shortened: as §3
[24] = system: Mycolicibacterium smegmatis; experiment: Antibacterial activity against Mycobacterium smegmatis mc2155; format: functional
Procedure, shortened: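 Strains were grown in modified Gause's nutrient medium N 2 at 10⁶ cells/ml. The compound was dissolved in 50% aqueous methanol and added at 10 volume percent of the medium. Controls were untreated cultures, medium with the solvent mixture, and clinical antibiotics.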

[25] = Antifungal activity against Aspergillus-creber SRX7729180 STG-57 assessed as reduction in fungal growth at 3 mM measured upto 48 days by drop dilution assay relative to control; format: functional; details: time day <=48; procedure, shortened: as §1
Alternaria chartarum = experiment: Antifungal activity against Ulocladium chartarum SRX7729176 STG-36 assessed as reduction in fungal growth at 0.1 to 3.5 mM measured for 24 days by drop dilution assay relative to control; format: functional; details: dose 0.1-3.5 mM, time 24.0 day; procedure, shortened: as §3
Aspergillus amoenus = experiment: Antifungal activity against Aspergillus-amoenus SRX7729194 STG-106 assessed as reduction in fungal growth at 0.1 to 3.5 mM measured for 24 days by drop dilution assay relative to control; format: functional; details: dose 0.1-3.5 mM, time 24.0 day; procedure, shortened: as §3

CCCCCCCCCCCCNc1nc(=O)n([C@H]2C[C@H](O)[C@@H](CO)O2)cc1C
inhibition at 3000 µM [1]: 100%
MIC [2]: 24 µM (≈ 9.83 µg/mL)
inhibition at 3000 µM [3]: 100%
inhibition (Aspergillus versicolor [4]): Active
inhibition (Aspergillus versicolor [5]): Active
inhibition at 3000 µM (Aspergillus versicolor [6]): 100%
MIC (Staphylococcus aureus [7]): 48 µM (≈ 19.7 µg/mL)
LD50 at 672 h [8]: 215 mg/kg
inhibition at 3000 µM [9]: 100%
MIC [10]: 24 µM (≈ 9.83 µg/mL)
CC50 [11]: 158 µM
inhibition at 3000 µM [12]: 100%
LD50 at 672 h [13]: 200 mg/kg
inhibition [14]: Active
inhibition [15]: Active
inhibition at 3000 µM [16]: 100%
inhibition (Aspergillus creber): Active
MIC (Micrococcus luteus): 24 µM (≈ 9.83 µg/mL)
inhibition at 3000 µM [17]: 100%
inhibition at 3000 µM (Aspergillus [18]): 100%
LD50 at 672 h [19]: 270 mg/kg
inhibition (Microascus paisii): Active
MIC (Bacillus subtilis): 24 µM (≈ 9.83 µg/mL)
inhibition [20]: Active
MIC (Staphylococcus aureus [21]): 48 µM (≈ 19.7 µg/mL)
inhibition at 3000 µM (Aspergillus versicolor [22]): 100%
inhibition (Aspergillus [23]): Active
MIC [24]: 24 µM (≈ 9.83 µg/mL)
inhibition at 3000 µM [25]: 100%
inhibition (Alternaria chartarum): Active
inhibition (Aspergillus amoenus): Active
